Compound activity deposited in PubChem by several laboratories.
PostGolgi ctrl = growth inhibition of yeast control strain, primary screen, counter-screen for post-Golgi transport modulator project | efflux-deficient yeast background strain, growth absorbance A615, 16 h | inhibition, % at 10 µM | 98,000 tested, 5% active | AID 738, 2007
E coli WT exp = growth inhibitors of wild-type E. coli, primary screen, strain BW25113, expanded library, OD600; OD600 absorbance; growth inhibition, % at 100 µM; 98,000 tested, 0.15% active;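 active = growth inhibition above about 50% at one test dose, limit read from the data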;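 also: growth measured after 20 h incubation at 37 °C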
EphB4 ephrin blk = EphB4-ephrin-B2 interaction antagonists, primary screen, biochemical, TNYL-RAW peptide probe, fluorescence polarization. AID 720, 2007. inhibition, % at 7 µM. EphB4 LBD / TNYL-RAW-Alexa532 peptide. 97,000 tested, 0.15% active;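 active = inhibition above the screen-wide mean inhibition plus 3 SD, cut at about 15% in these data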
Target sequence (P54760 whole entry, looked up, the tested form may be a part): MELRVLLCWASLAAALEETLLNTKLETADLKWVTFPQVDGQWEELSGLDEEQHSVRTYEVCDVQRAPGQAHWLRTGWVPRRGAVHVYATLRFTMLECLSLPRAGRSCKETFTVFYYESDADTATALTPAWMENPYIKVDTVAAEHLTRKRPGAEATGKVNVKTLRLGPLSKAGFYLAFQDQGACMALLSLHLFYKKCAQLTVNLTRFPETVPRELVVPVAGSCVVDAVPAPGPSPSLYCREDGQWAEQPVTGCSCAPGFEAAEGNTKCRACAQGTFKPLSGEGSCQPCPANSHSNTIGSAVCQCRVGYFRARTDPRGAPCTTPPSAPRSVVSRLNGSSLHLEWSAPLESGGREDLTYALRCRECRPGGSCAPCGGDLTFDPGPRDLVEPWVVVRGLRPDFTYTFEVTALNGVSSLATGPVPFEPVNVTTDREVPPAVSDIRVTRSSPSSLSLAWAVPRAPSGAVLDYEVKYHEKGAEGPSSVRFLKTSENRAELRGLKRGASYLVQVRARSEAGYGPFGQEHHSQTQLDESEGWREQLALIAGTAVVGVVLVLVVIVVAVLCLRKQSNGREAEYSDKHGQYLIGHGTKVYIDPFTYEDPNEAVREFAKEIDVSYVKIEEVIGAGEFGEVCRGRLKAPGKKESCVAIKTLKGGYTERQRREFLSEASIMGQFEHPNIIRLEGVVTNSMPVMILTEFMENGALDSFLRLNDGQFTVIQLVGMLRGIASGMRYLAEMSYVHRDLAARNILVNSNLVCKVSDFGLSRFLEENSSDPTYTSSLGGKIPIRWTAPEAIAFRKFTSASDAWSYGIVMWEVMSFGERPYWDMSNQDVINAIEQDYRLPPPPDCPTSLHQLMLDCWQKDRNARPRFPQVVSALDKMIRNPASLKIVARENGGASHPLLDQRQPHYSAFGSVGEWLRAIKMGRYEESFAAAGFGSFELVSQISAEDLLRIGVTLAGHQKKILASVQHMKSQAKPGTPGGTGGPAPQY
PostGolgi yeast = phenotypic screen on post-Golgi transport, primary screen; post-Golgi transport phenotypic cell assay; inhibition, % at 10 µM; 98,000 tested, 0.9% active; AID 739, 2007;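 also: yeast cells grown in 1536-well plates; yeast grown about 18 h at 30C before absorbance read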
tolC growth inh = growth inhibitors of E. coli tolC mutant, primary screen, strain BW25113 ΔtolC::kan, 384-well; AID 573, 2007; 65,000 tested, 2.2% active; growth inhibition, % at 10 µM (by protocol); OD615;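 active = growth inhibition at or above a cutoff equal to the mean over every tested compound plus 3 SD, cut at about 60% in these data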;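 also: growth measured after 20 h incubation at 37 °C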
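Signal: optical density read at 615 nm; Assay system: E. coli ΔtolC::kan strain BW25113; Times: 20 h incubation with compound, 37 °C; Dosing: 10 µM final, single dose.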
Each line names hits and unclear results; the compound was inactive in the other large screens; ! = not active in a repeat. This is a sample that favours compounds with a hit; in the whole collection about 6% have one here. Rule as the data show it, unless noted: active = inhibition above about 30%; inactive = the rest.

O=C(c1csc2c1CCCC2)N1CCN(c2cccc(C(F)(F)F)c2)CC1	none (no result: tolC growth inh)
Cc1cc(NCCCn2ccnc2)n2c(nc3ccccc32)c1C#N	none
Cc1ccc(-c2noc(CN(C(=O)c3cccc(Br)c3)C(C)C)n2)cc1	tolC growth inh 78
c1ccc(-c2cc3n(c2)CCc2ccccc2-3)cc1	none (no result: PostGolgi ctrl, E coli WT exp, PostGolgi yeast, tolC growth inh)
O=Nc1c(O)n(Cc2ccc(Cl)cc2)c2ccccc12	none (no result: tolC growth inh)
CC(/C=N/NC(=O)c1ccncc1)=C\c1ccc(C(C)C)cc1	PostGolgi ctrl 35, PostGolgi yeast 30 (no result: tolC growth inh)
O=C(Nc1ccc(Cl)cc1)c1ccc(-n2cccn2)c([N+](=O)[O-])c1	PostGolgi ctrl 37.7 (no result: tolC growth inh)
Nc1nc(-c2ccco2)c(-c2ccco2)s1	none
O=C(CN1CCN(c2ccc(F)cc2)CC1)N1CCOCC1	none
O=C(c1ccco1)N1CCN(c2c(-c3ccccc3)c3cc(Cl)ccc3[nH]c2=O)CC1	tolC growth inh 70
NC(=O)c1sc2nc3c(c(-c4ccc(Cl)cc4)c2c1N)CCCC3	PostGolgi ctrl 35 (no result: tolC growth inh)
c1coc(-c2nc(-c3ccco3)c(-c3ccco3)nc2-c2ccco2)c1	EphB4 ephrin blk 19
N=c1c2c(-c3ccccc3)c(-c3ccccc3)n(Cc3ccco3)c2ncn1CCN1CCOCC1	PostGolgi yeast 52
CCn1c(SCC(=O)NCc2cccs2)nnc1-c1ccncc1	none
CCn1nc(C)c(NS(=O)(=O)c2ccccc2)c1C	none (no result: tolC growth inh)
Cc1cc(C)n(C(=O)CNC(=O)COc2ccccc2)n1	none
CSc1nc2ccc(NS(=O)(=O)c3ccc(Cl)s3)cc2s1	PostGolgi ctrl 40, tolC growth inh 99
O=[N+]([O-])c1cc(S(=O)(=O)C(F)(F)F)ccc1Sc1nc2ccccc2[nH]1	PostGolgi ctrl 70.1 (no result: tolC growth inh)
CC(=O)NC1(c2cccc(F)c2)CCN(C(=O)Nc2ccc(C#N)cc2)CC1	none
N#Cc1nc(Cc2cccc3ccccc23)oc1NCc1ccc(F)cc1	PostGolgi ctrl 31, tolC growth inh 71
Cc1ccc(S(=O)(=O)/N=C(\N)Nc2nc(C)c3cc(C)c(C)cc3n2)cc1	PostGolgi ctrl 40 (no result: tolC growth inh)
Cc1cc(/C=C2/NC(=O)NC2=O)c(C)n1-c1sc2c(c1C#N)CCCC2	none (no result: tolC growth inh)
O=C(Nc1nc2cc(Cl)ccc2s1)C1CCCN(S(=O)(=O)c2cccc3cccnc23)C1 (centres undefined)	PostGolgi ctrl 36 (no result: tolC growth inh)
O=S(=O)(c1ccc(F)cc1)N1CCN(c2nc(-c3ccc(F)cc3)cs2)CC1	PostGolgi ctrl 37 (no result: tolC growth inh)
ONC(=Nc1ccc(Cl)cc1)c1ccccc1	none (no result: tolC growth inh)
CCc1ccccc1N1CSC2=C(C#N)C(c3ccccc3F)CC(=O)N2C1 (centres undefined)	PostGolgi ctrl 34
CCC(=O)Oc1ccc(C(=O)Nc2ccc3c(c2)C(=O)N(C2CCCCC2)C3=O)cc1	none (no result: tolC growth inh)
O=c1oc(-c2cccnc2)nc2ccccc12	none
Cc1ccc(N(Cc2ccccc2F)S(C)(=O)=O)cc1C	none (no result: tolC growth inh)
COc1nnc(OC)c2ccccc12	none
CCn1c(COc2ccc(Cl)cc2)nnc1SCc1ccc(C#N)cc1	PostGolgi ctrl 34
CC1=NN(C(=O)Cc2ccc([N+](=O)[O-])cc2)C(O)(c2ccccc2)C1 (centres undefined)	none (no result: tolC growth inh)
Cc1ccc(SC(C)C(=O)Nc2ncn[nH]2)cc1 (centres undefined)	PostGolgi yeast 42
CCOC(=O)COc1ccc(/C=C/[N+](=O)[O-])c(OCC(=O)OCC)c1	none (no result: tolC growth inh)
CN(CC(CC(=O)Nc1nncs1)c1ccccc1)S(=O)(=O)c1ccc(Br)cc1 (centres undefined)	none (no result: tolC growth inh)
COC(=O)[C@H](C)NC(=O)Nc1cccc(C(F)(F)F)c1	none
O=C(Cc1ccccc1)Nc1ccc(NC(=O)C2CC2)nc1	PostGolgi ctrl 39
COc1ccc(-c2oc(NC(=O)CCl)c(C#N)c2-c2ccc(OC)cc2)cc1	PostGolgi ctrl 50.4 (no result: tolC growth inh)
COC(=O)c1ccccc1NC(=O)c1sc(=S)n(C)c1N	PostGolgi ctrl 36.0
COc1ccc2c(C=Nc3c(C)n(C)n(-c4ccccc4)c3=O)c(O)n(Cc3ccco3)c(=O)c2c1	PostGolgi ctrl 63!
COc1ccccc1-c1cc(C(F)(F)F)nc(S(C)(=O)=O)n1	PostGolgi ctrl 86, PostGolgi yeast 46 (no result: tolC growth inh)
c1ccc(COc2ccc(CN3CCN(c4ccccn4)CC3)cc2)cc1	PostGolgi yeast 73 (no result: tolC growth inh)
CCS(=O)(=O)N1Cc2ccccc2CC1C(=O)NC(C)C12CC3CC(CC(C3)C1)C2 (centres undefined)	PostGolgi ctrl 36 (no result: tolC growth inh)
C=CCSc1nc2c(c(=N)n1CC=C)C1CCCC1S2 (centres undefined)	tolC growth inh 96
N#Cc1nc(-c2ccc(OCc3ccccc3Cl)cc2)oc1NCCCn1ccnc1	tolC growth inh 100
